This note sets out measurements from ChEMBL document CHEMBL1125297, “Synthesis and biologic activity of 2'-fluoro-2-halo derivatives of 9-beta-D-arabinofuranosyladenine” (J Med Chem, 1992).

One assay has as its system L1210. Description: Compound was tested for cytotoxicity against L1210 cell lines. The settings on record: Mus musculus. The format is functional, cell-based. Summed up:
(§1)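 Cell-proliferation assay run against each named cell line. The value is the concentration that holds proliferation at 50% of untreated controls.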

The subject of a further assay is CCRF-CEM. The experiment in a line: Compound was tested for cytotoxicity against CCRF-CEM cell lines. In kind it is functional, cell-based. To be noted: Homo sapiens. Summed up:
as §1

A further assay concerns HEp-2. The experiment in a line: Compound was tested for cytotoxicity against HEp-2 cell lines. The settings on record: Homo sapiens. The format is functional, cell-based. Summed up: as §1
Assay [1] has as its system Mus musculus. The experiment in a line: Tumor-free survivors of P388 leukemia infected mice was measured after ip administration of 20 mg/kg in 6 mice. The settings on record: route intraperitoneal. In kind it is functional. An outline of the steps: (§2)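 CD2F1 mice received 10⁶ P388 leukemia cells ip on day 0 and were then dosed ip in mg/kg per dose, at or below the LD10. Tumor-free survivors were scored among the treated group.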

Another assay deals with K562. The experiment in a line: Compound was tested for cytotoxicity against K562 cell lines. The format is functional, cell-based. To be noted: Homo sapiens. Summed up: as §1
Assay [2] concerns Mus musculus. The experiment in a line: Log chance in viable tumor cells population was measured after intraperitoneal administration of 100 mg/kg. The format is functional. Summed up: (§3)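 CD2F1 mice were implanted ip with 10⁶ P388 leukemia cells on day 0, then treated ip. Doses are mg/kg per dose, kept at or below LD₁₀. Read-out is the log change in viable tumor cells from start to end of therapy, based on the median day of death among the animals that died.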

The test system of assay [3] is Mus musculus. Description: Log chance in viable tumor cells population was measured after intraperitoneal administration of 25 mg/kg. In kind it is functional. Summed up: as §3
The subject of assay [4] is Mus musculus. Description: Log chance in viable tumor cells population was measured after intraperitoneal administration of 200 mg/kg. In kind it is functional. Summed up: as §3
Assay [5] deals with Mus musculus. Description: Log chance in viable tumor cells population was measured after intraperitoneal administration of 20 mg/kg. In kind it is functional. An outline of the steps: as §3
In assay [6] the test system is Mus musculus. The experiment in a line: Tumor-free survivors of P388 leukemia infected mice was measured after ip administration of 25 mg/kg in 5 mice. The format is functional. The settings on record: route intraperitoneal. An outline of the steps: as §2
The subject of assay [7] is Mus musculus. Description: Tumor-free survivors of P388 leukemia infected mice was measured after ip administration of 200 mg/kg in 3 mice. The format is functional. The settings on record: route intraperitoneal. Summed up: as §2
For assay [8], the system named is Mus musculus. Description: In Vivo increase in life span of dying mice implanted ip with 10E6 P388 leukemia, after ip administration of 25 mg/kg. In kind it is functional. The settings on record: route intraperitoneal. An outline of the steps: (§4)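 CD2F1 mice implanted ip with 10⁶ P388 leukemia cells on day 0. Treatment ip, doses given as mg/kg per dose and kept at or below the LD10. Read-out is increase in life span against untreated controls.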

The subject of assay [9] is Mus musculus. The experiment in a line: In Vivo increase in life span of dying mice implanted ip with 10E6 P388 leukemia, after ip administration of 200 mg/kg. The format is functional. To be noted: route intraperitoneal. An outline of the steps:
as §4

Assay [10] has as its system Mus musculus. Description: In Vivo increase in life span of dying mice implanted ip with 10E6 P388 leukemia, after ip administration of 100 mg/kg. The format is functional. The settings on record: route intraperitoneal. Summed up: as §4
Assay [11] concerns Mus musculus. Description: Tumor-free survivors of P388 leukemia infected mice was measured after ip administration of 100 mg/kg in 5 mice. The format is functional. To be noted: route intraperitoneal. An outline of the steps:
as §2

Assay [12] has as its system Mus musculus. Description: In Vivo increase in life span of dying mice implanted ip with 10E6 P388 leukemia, after ip administration of 20 mg/kg. In kind it is functional. To be noted: route intraperitoneal. Summed up:
as §4

In assay [13] the test system is Mus musculus. The experiment in a line: Tumor-free survivors of P388 leukemia infected mice was measured after ip administration of 25 mg/kg in 6 mice. The format is functional. To be noted: route intraperitoneal. An outline of the steps: as §2
In assay [14] the test system is Mus musculus. Description: Tumor-free survivors of P388 leukemia infected mice was measured after ip administration of 100 mg/kg in 3 mice. The settings on record: route intraperitoneal. In kind it is functional. An outline of the steps: as §2
Assay [15] has as its system Mus musculus. Description: In Vivo increase in life span of dying mice implanted ip with 10E6 P388 leukemia, after ip administration of 50 mg/kg. The format is functional. To be noted: route intraperitoneal. Summed up: as §4
The test system of assay [16] is Mus musculus. The experiment in a line: Log change in viable tumor cells population was measured at end of therapy when compared to start of therapy at dose 200 mg/kg. In kind it is functional. Summed up:
as §3

The subject of assay [17] is Mus musculus. Description: Tumor-free survivors of P388 leukemia infected mice was measured after ip administration of 30 mg/kg in 6 mice. The format is functional. To be noted: route intraperitoneal. Summed up:
as §2

Assay [18] deals with Mus musculus. The experiment in a line: In Vivo increase in life span of dying mice implanted ip with 10E6 P388 leukemia, after ip administration of 30 mg/kg. In kind it is functional. The settings on record: route intraperitoneal. Summed up: as §4
Assay [19] has as its system Mus musculus. The experiment in a line: Tumor-free survivors of P388 leukemia infected mice was measured after ip administration of 50 mg/kg in 6 mice. The format is functional. To be noted: route intraperitoneal. An outline of the steps: as §2
Assay [20] has as its system Mus musculus. Description: Log change in viable tumor cells population was measured at end of therapy when compared to start of therapy at dose 50 mg/kg. In kind it is functional. An outline of the steps:
as §3

Assay [21] relates to Mus musculus. The experiment in a line: Tumor-free survivors of P388 leukemia infected mice was measured after ip administration of 200 mg/kg in 6 mice. To be noted: route intraperitoneal. The format is functional. Summed up:
as §2

The test system of assay [22] is Mus musculus. The experiment in a line: Log change in viable tumor cells population was measured at end of therapy when compared to start of therapy at dose 30 mg/kg. In kind it is functional. Summed up:
as §3

Where only a bound is given, the exact number is not on record here.

As for `Nc1nc(F)nc2c1ncn2[C@H]1C[C@H](O)[C@@H](CO)O1`, the IC50 (usually the concentration needed to halve the response being measured) with L1210 worked out at 0.9 µM; with CCRF-CEM, 0.2 µM; in the assay with HEp-2 it was 0.2 µM.
As for `Nc1nc(Cl)nc2c1ncn2[C@@H]1O[C@H](CO)[C@@H](O)[C@@H]1F` [CLOFARABINE], the Tumor free survivors is reported as 1 in the assay on Mus musculus [1], 0 with Mus musculus [6], 0 in the assay on Mus musculus [7] and 0 in the assay with Mus musculus [11]. Besides, the IC50 with K562 was 0.003 µM; in the assay on L1210 it was 0.23 µM; with CCRF-CEM, 0.05 µM; in the assay with HEp-2, 0.012 µM. For the same compound, the Log change in the assay on Mus musculus [2] was -0.3; with Mus musculus [3] it was -2.8; with Mus musculus [4], -1.6; in the assay on Mus musculus [5], -6.6. The ILS (in general, how much longer treated animals lived than controls) at 25 mg/kg in the assay with Mus musculus [8] stood at 118%. This compound also displayed an ILS at 200 mg/kg in the assay with Mus musculus [9] of 59%. Moreover, the ILS at 100 mg/kg in the assay on Mus musculus [10] amounted to 38%. The compound also gave an ILS at 20 mg/kg with Mus musculus [12] of 220%.
Consider `Nc1nc(Cl)nc2c1ncn2[C@H]1C[C@H](O)[C@@H](CO)O1` [CLADRIBINE], for which the figures for the IC50 with L1210, in the assay with CCRF-CEM and with HEp-2 were 0.07 µM, 0.003 µM and 0.03 µM, respectively.
On to `Nc1nc(Br)nc2c1ncn2[C@H]1C[C@H](O)[C@@H](CO)O1`, for which the IC50 in the assay with L1210 came out at 0.9 µM; in the assay on CCRF-CEM, 0.02 µM; with HEp-2, 0.02 µM.
In the case of `Nc1nc(F)nc2c1ncn2[C@@H]1O[C@H](CO)[C@@H](O)[C@@H]1F`, the IC50 in the assay on K562 was determined as 0.3 µM; in the assay with L1210, 0.38 µM; in the assay on CCRF-CEM, 0.14 µM; with HEp-2, 0.34 µM. Also, the Log change in the assay with Mus musculus [2] is -1.8; in the assay with Mus musculus [3], -0.1. Further, the Tumor free survivors in the assay on Mus musculus [13] and with Mus musculus [14] was 0 throughout. This compound had an ILS at 25 mg/kg in the assay on Mus musculus [8] of 81%. The compound also returned an ILS at 100 mg/kg with Mus musculus [10] of 63%.
In the assay with Mus musculus [15], `Nc1nc(Br)nc2c1ncn2[C@@H]1O[C@H](CO)[C@@H](O)[C@H]1F` had an ILS at 50 mg/kg of 41%. For the same compound, the IC50 in the assay with K562 worked out at 0.05 µM; in the assay on L1210 it was 0.26 µM; in the assay with CCRF-CEM it was 0.02 µM; with HEp-2, 0.22 µM. Also, the results for the Log change with Mus musculus [16], with Mus musculus [20] and with Mus musculus [22] were 0.1, 1.6 and -1, respectively. The Tumor free survivors in the assay on Mus musculus [17], in the assay on Mus musculus [19] and in the assay on Mus musculus [21] was 0 in each case. Also, the increase in life span (ILS) at 200 mg/kg in the assay with Mus musculus [9] is 33%. The increase in lifespan (ILS) at 30 mg/kg in the assay with Mus musculus [18] is 100%.
Regarding `Nc1nc(Cl)nc2c1ncn2[C@@H]1O[C@H](CO)[C@@H](O)[C@H]1O`, the values for the IC50 in the assay on L1210, in the assay with CCRF-CEM and with HEp-2 were below 3 µM, 10 µM and 3 µM, respectively.
For the compound `Nc1nc(F)nc2c1ncn2[C@@H]1O[C@H](CO)[C@@H](O)[C@@H]1O` [FLUDARABINE], the 50% inhibitory concentration (IC50) is 0.15 µM in the assay with K562, 3 µM with L1210, 0.4 µM in the assay on CCRF-CEM and 9 µM in the assay on HEp-2.
For `Nc1nc(Br)nc2c1ncn2C1O[C@H](CO)[C@@H](O)[C@H]1O` (some centres not stated), the IC50 was found to be 3 µM in the assay with L1210 and 4 µM with HEp-2.
